Laboratory results from ChEMBL document CHEMBL2346664, “Synthesis, characterization and in vitro anticancer evaluation of novel 1,2,4-triazolin-3-one derivatives” (2013).

Assays:
Assay type in all cases: functional
BT-549 = assay: Growth inhibition of human BT549 cells assessed as cell growth at 10 uM after 48 hrs by sulforhodamine B assay; conditions: BT-549, 48 h, read-out: Activity
Procedure, shortened: (§1)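 NCI-60 primary screen at a single dose of 10^-5 M. Output is mean growth percent of treated cells relative to untreated controls, where values between 0 and 100 indicate growth inhibition and values below 0 indicate cytotoxicity. Cells were plated 24 h before drug, incubated 48 h at 37 °C, 5% CO2, and stained with SRB after TCA fixation. Suspension cells were fixed with 80% TCA (16% final).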

MCF7 = assay: Growth inhibition of human MCF7 cells assessed as cell growth at 10 uM after 48 hrs by sulforhodamine B assay; conditions: MCF7, 48 h, read-out: Activity
Procedure, shortened: (§2)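 NCI-60 primary single-dose screen at 10^-5 M, 48 h continuous exposure. Adherent cells were fixed with cold TCA (10% final) and suspension cells with 16% final TCA, then stained with 0.4% SRB in 1% acetic acid. Bound dye was solubilized in 10 mM Tris base and read at 515 nm. Output is growth percent relative to untreated controls, and GI% is 100 minus growth percent.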

PC-3 = assay: Growth inhibition of human PC3 cells assessed as cell growth at 10 uM after 48 hrs by sulforhodamine B assay; conditions: PC-3, 48 h, read-out: Activity
Procedure, shortened: (§3)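 NCI-60 single-dose screen at 10^-5 M. Cells plated at 5,000–40,000/well by doubling time and grown 24 h at 37 °C, 5% CO2, then drug added from DMSO stock for 48 h continuous exposure. Adherent cells fixed with cold TCA (final 10%), suspension cells with 16% TCA. SRB stain read at 515 nm. Reported as growth percent relative to untreated controls and time-zero plates.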

UO-31 = assay: Growth inhibition of human UO31 cells assessed as cell growth at 10 uM after 48 hrs by sulforhodamine B assay; conditions: UO-31, 48 h, read-out: Activity; procedure, shortened: as §3
RXF 393 = assay: Growth inhibition of human RXF393 cells assessed as cell growth at 10 uM after 48 hrs by sulforhodamine B assay; conditions: RXF 393, 48 h, read-out: Activity; procedure, shortened: as §3
CAKI-1 = assay: Growth inhibition of human CAKI-1 cells assessed as cell growth at 10 uM after 48 hrs by sulforhodamine B assay; conditions: CAKI-1, 48 h, read-out: Activity; procedure, shortened: as §1
A498 = assay: Growth inhibition of human A498 cells assessed as cell growth at 10 uM after 48 hrs by sulforhodamine B assay; conditions: A498, 48 h, read-out: Activity; procedure, shortened: as §1
786-0 = assay: Growth inhibition of human 786-0 cells assessed as cell growth at 10 uM after 48 hrs by sulforhodamine B assay; conditions: 786-0, 48 h, read-out: Activity; procedure, shortened: as §1
[1] = Growth inhibition of human NCI-ADR-RES cells assessed as cell growth at 10 uM after 48 hrs by sulforhodamine B assay; conditions: read-out: Activity; procedure, shortened: as §2
OVCAR-8 = assay: Growth inhibition of human OVCAR8 cells assessed as cell growth at 10 uM after 48 hrs by sulforhodamine B assay; conditions: OVCAR-8, 48 h, read-out: Activity; procedure, shortened: as §3
OVCAR-4 = assay: Growth inhibition of human OVCAR4 cells assessed as cell growth at 10 uM after 48 hrs by sulforhodamine B assay; conditions: OVCAR-4, 48 h, read-out: Activity; procedure, shortened: as §3
OVCAR-3 = assay: Growth inhibition of human OVCAR3 cells assessed as cell growth at 10 uM after 48 hrs by sulforhodamine B assay; conditions: OVCAR-3, 48 h, read-out: Activity; procedure, shortened: as §3
UACC-62 = assay: Growth inhibition of human UACC62 cells assessed as cell growth at 10 uM after 48 hrs by sulforhodamine B assay; conditions: UACC-62, 48 h, read-out: Activity; procedure, shortened: as §3
SK-MEL-28 = assay: Growth inhibition of human SK-MEL-28 cells assessed as cell growth at 10 uM after 48 hrs by sulforhodamine B assay; conditions: SK-MEL-28, 48 h, read-out: Activity; procedure, shortened: as §3
U-251 = assay: Growth inhibition of human U251 cells assessed as cell growth at 10 uM after 48 hrs by sulforhodamine B assay; conditions: U-251, 48 h, read-out: Activity; procedure, shortened: as §3
LOX IMVI = assay: Growth inhibition of human LOXIMVI cells assessed as cell growth at 10 uM after 48 hrs by sulforhodamine B assay; conditions: read-out: Activity; procedure, shortened: as §2
SNB-75 = assay: Growth inhibition of human SNB75 cells assessed as cell growth at 10 uM after 48 hrs by sulforhodamine B assay; conditions: SNB-75, 48 h, read-out: Activity; procedure, shortened: as §3
SNB-19 = assay: Growth inhibition of human SNB19 cells assessed as cell growth at 10 uM after 48 hrs by sulforhodamine B assay; conditions: SNB-19, 48 h, read-out: Activity; procedure, shortened: as §3
SF-539 = assay: Growth inhibition of human SF539 cells assessed as cell growth at 10 uM after 48 hrs by sulforhodamine B assay; conditions: SF-539, 48 h, read-out: Activity; procedure, shortened: as §3
KM12 = assay: Growth inhibition of human KM12 cells assessed as cell growth at 10 uM after 48 hrs by sulforhodamine B assay; conditions: KM12, 48 h, read-out: Activity; procedure, shortened: as §2
HCT-15 = assay: Growth inhibition of human HCT15 cells assessed as cell growth at 10 uM after 48 hrs by sulforhodamine B assay; conditions: HCT-15, 48 h, read-out: Activity; procedure, shortened: as §2
[2] = Growth inhibition of human HCC2998 cells assessed as cell growth at 10 uM after 48 hrs by sulforhodamine B assay; conditions: HCC 2998, 48 h, read-out: Activity; procedure, shortened: as §2
HCT-116 = assay: Growth inhibition of human HCT116 cells assessed as cell growth at 10 uM after 48 hrs by sulforhodamine B assay; conditions: HCT-116, 48 h, read-out: Activity; procedure, shortened: as §2
COLO 205 = assay: Growth inhibition of human COLO205 cells assessed as cell growth at 10 uM after 48 hrs by sulforhodamine B assay; conditions: COLO 205, 48 h, read-out: Activity; procedure, shortened: as §2
NCI-H23 = assay: Growth inhibition of human NCI-H23 cells assessed as cell growth at 10 uM after 48 hrs by sulforhodamine B assay; conditions: NCI-H23, 48 h, read-out: Activity; procedure, shortened: as §2
[3] = Growth inhibition of human EKVX cells assessed as cell growth at 10 uM after 48 hrs by sulforhodamine B assay; conditions: read-out: Activity; procedure, shortened: as §2
A549 = assay: Growth inhibition of human A549 cells assessed as cell growth at 10 uM after 48 hrs by sulforhodamine B assay; conditions: A549, 48 h, read-out: Activity; procedure, shortened: as §1
SR = assay: Growth inhibition of human SR cells assessed as cell growth at 10 uM after 48 hrs by sulforhodamine B assay; conditions: read-out: Activity; procedure, shortened: as §3
MOLT-4 = assay: Growth inhibition of human MOLT4 cells assessed as cell growth at 10 uM after 48 hrs by sulforhodamine B assay; conditions: MOLT-4, 48 h, read-out: Activity; procedure, shortened: as §2
HL-60(TB) = assay: Growth inhibition of human HL-60(TB) cells assessed as cell growth at 10 uM after 48 hrs by sulforhodamine B assay; conditions: HL-60, 48 h, read-out: Activity
Procedure, shortened: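 NCI DTP single high-dose primary screen at 10^-5 M across 60 human tumour lines. Growth percent of treated cells is taken relative to untreated controls: values of 0–100 indicate growth inhibition and values below 0 indicate cytotoxicity. Both growth percent and percentage growth inhibition are reported.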

| SMILES | growth at 10 µM (BT-549) [%] | growth at 10 µM (MCF7) [%] | growth at 10 µM (PC-3) [%] | growth at 10 µM (UO-31) [%] | growth at 10 µM (RXF 393) [%] | growth at 10 µM (CAKI-1) [%] | growth at 10 µM (A498) [%] | growth at 10 µM (786-0) [%] | growth at 10 µM [1] [%] | growth at 10 µM (OVCAR-8) [%] | growth at 10 µM (OVCAR-4) [%] | growth at 10 µM (OVCAR-3) [%] | growth at 10 µM (UACC-62) [%] | growth at 10 µM (SK-MEL-28) [%] | growth at 10 µM (U-251) [%] | growth at 10 µM (LOX IMVI) [%] | growth at 10 µM (SNB-75) [%] | growth at 10 µM (SNB-19) [%] | growth at 10 µM (SF-539) [%] | growth at 10 µM (KM12) [%] | further results |
| --- | --- | --- | --- | --- | --- | --- | --- | --- | --- | --- | --- | --- | --- | --- | --- | --- | --- | --- | --- | --- | --- |
| Cc1nn(-c2ccc(Cl)cc2)c(=O)n1CCN1CCOCC1 | 61.5 | 73.4 | 80.8 | 66 | 42.1 | 72.4 | 105 | 59.4 | 75.9 | 116 | 93.4 | 79.2 | 82.8 | 92.9 | 42.9 | 81.6 | 7.65 | 58.7 | 67 | 81.3 | growth at 10 µM (HCT-15): 74.2%; growth at 10 µM [2]: 91.3%; growth at 10 µM (HCT-116): 29.5%; growth at 10 µM (COLO 205): 107%; growth at 10 µM (NCI-H23): 64.5%; growth at 10 µM [3]: 75.5%; growth at 10 µM (A549): 56.4%; growth at 10 µM (SR): 95.3%; growth at 10 µM (MOLT-4): 90.9%; growth at 10 µM (HL-60(TB)): 105% |
| Cc1cc(=O)oc2cc(OCCn3c(C)nn(-c4ccc(Cl)cc4)c3=O)ccc12 | 56.7 | 15.8 | 48.5 | 42.8 | 37.4 | 19.5 | 25.7 | 32.9 | 24.7 | 17.7 | 67.1 | 14.8 | 43.3 | 40.8 | 31.4 | 48 | 20.4 | 54.5 | 29.5 | 31.4 | growth at 10 µM (HCT-15): 17.7%; growth at 10 µM [2]: 46.7%; growth at 10 µM (HCT-116): 15.1%; growth at 10 µM (COLO 205): 10.6%; growth at 10 µM (NCI-H23): 45.8%; growth at 10 µM [3]: 58.7%; growth at 10 µM (A549): 30.2%; growth at 10 µM (SR): 21.2%; growth at 10 µM (MOLT-4): 37.6%; growth at 10 µM (HL-60(TB)): -5.7% |
